Drawing on ChEMBL document CHEMBL1132805, “Parallel synthesis of isatin-based serine protease inhibitors” (Bioorg Med Chem Lett, 2000), this text covers inhibition for eleven compounds.

Calls of active or inactive are those of the source. The rule behind the calls is not given here.

Assay [1] concerns the target Plasminogen (Homo sapiens) (UniProt P00747). The assay can be described thus: Inhibition of human plasmin at 20 ug/mL. Put shortly: (§1)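 Plasmin from human plasma, 165 pM in reaction, with fluorogenic H-Ala-Phe-Lys-AMC. α2-Antiplasmin serves as the control inhibitor. Run in 50 mM Tris-HCl pH 7.2, 15% glycerol, 60 min at 37 °C. Read-out is AMC fluorescence at ex/em 370/460 nm. Compounds come from 10 mg/mL DMSO stock. Quenching is checked with free AMC in the same buffer.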

Assay [2] concerns the target T1, Neutrophil elastase (Homo sapiens) (UniProt P08246).
T1 sequence (whole entry): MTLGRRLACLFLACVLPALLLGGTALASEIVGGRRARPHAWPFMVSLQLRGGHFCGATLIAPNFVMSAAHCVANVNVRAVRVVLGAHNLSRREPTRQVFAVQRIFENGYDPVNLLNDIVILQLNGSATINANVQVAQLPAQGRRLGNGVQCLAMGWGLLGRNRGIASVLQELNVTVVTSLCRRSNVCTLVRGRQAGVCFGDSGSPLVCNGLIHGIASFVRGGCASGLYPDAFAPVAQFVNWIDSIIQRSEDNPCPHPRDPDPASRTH
The assay can be described thus: Inhibition of human leucocyte elastase at 20 ug/mL. The method in brief:
(§2)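 Human leukocyte elastase at 40 nM in reaction, with substrate Suc-Ala-Pro-Ala-AMC. A commercial elastase inhibitor serves as control. 50 mM Tris-HCl pH 7.2 with 15% glycerol, 60 min at 37 °C. Fluorescence read at 370/460 nm. Compounds are added from 10 mg/mL DMSO stock. Quenching is assessed on free AMC in the assay buffer.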

The target in assay [3] is T2, Chymotrypsin-C (Homo sapiens) (UniProt Q99895).
T2 sequence (whole entry): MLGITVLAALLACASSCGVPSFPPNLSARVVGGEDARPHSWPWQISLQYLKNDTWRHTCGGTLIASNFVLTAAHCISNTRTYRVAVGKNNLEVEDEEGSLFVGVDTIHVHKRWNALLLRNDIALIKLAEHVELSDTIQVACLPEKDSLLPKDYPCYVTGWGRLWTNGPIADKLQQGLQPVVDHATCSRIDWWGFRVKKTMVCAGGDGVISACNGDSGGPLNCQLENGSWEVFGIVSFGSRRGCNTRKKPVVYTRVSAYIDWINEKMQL
The experiment in a line: Inhibition of human Serine protease chymotrypsin at 20 ug/mL. Put shortly:
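Fluorogenic substrate Suc-Ala-Ala-Pro-Phe-AMC. Chymostatin serves as the control inhibitor. Reaction in 50 mM Tris-HCl pH 7.2 with 15% glycerol, incubated 60 min at 37 °C. AMC fluorescence is read at ex/em 370/460 nm. Compounds are from DMSO stock, 10 mg/mL. Compound quenching is checked against free AMC in the same buffer.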

The target of assay [4] is Plasminogen (Homo sapiens) (UniProt P00747). The assay can be described thus: Evaluated for percent inhibition of human plasmin at 20 ug/mL; NA means not active. Put shortly: as §1
In assay [5] the target is T1, Neutrophil elastase (Homo sapiens). The assay can be described thus: Evaluated for percent inhibition of human leucocyte elastase at 20 ug/mL; NA means not active. The method in brief: as §2

Sequence of Plasminogen (Homo sapiens) (P00747 97-580 limits assumed): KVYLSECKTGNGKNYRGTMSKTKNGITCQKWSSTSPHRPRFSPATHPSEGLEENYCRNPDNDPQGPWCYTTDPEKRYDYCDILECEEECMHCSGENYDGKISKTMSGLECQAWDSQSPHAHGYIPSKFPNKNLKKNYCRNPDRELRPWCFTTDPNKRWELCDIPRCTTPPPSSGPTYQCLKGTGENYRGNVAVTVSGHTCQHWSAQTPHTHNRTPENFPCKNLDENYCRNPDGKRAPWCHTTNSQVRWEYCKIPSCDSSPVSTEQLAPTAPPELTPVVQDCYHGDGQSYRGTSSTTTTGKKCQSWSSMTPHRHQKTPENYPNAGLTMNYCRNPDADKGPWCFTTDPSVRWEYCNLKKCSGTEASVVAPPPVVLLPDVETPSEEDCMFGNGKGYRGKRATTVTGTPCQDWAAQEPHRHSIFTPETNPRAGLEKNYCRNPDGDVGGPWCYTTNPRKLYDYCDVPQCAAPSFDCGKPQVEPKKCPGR
Sequence of Plasminogen (Homo sapiens) (P00747 581-810 limits assumed): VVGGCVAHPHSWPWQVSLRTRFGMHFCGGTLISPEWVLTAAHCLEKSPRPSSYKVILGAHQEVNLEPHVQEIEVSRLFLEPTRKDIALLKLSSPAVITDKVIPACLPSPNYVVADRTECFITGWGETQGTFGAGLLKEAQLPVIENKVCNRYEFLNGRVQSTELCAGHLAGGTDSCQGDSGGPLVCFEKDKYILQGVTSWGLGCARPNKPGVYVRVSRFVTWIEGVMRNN

With `O=C1C(=O)N(CC(=O)N2CCN(C(=O)Nc3cccc4ccccc34)CC2)c2ccc(Cl)cc21`, the inhibition – broadly, the relative decrease from the control value, in per cent – in assay [1] came out at 80%; in assay [2] it was 74%; in assay [3], 82%.
Taken in the same sequence, the figures for `CCCCOC(=O)Nc1cccc(NC(=O)NC(=O)N2CCN(C(=O)CN3C(=O)C(=O)c4cc([N+](=O)[O-])ccc43)CC2)c1` were 82%, 94% and 87%.
As to `O=C(CN1C(=O)C(=O)c2cc(OC(F)(F)F)ccc21)c1ccc2ccccc2c1`, the inhibition in assay [1] came out at 86%; in assay [2], 64%; in assay [3], 97%.
The like results for `Cc1ccc(C(=O)CN2C(=O)C(=O)c3ccccc32)cc1` were, in that order, 84%, 45% and 94%.
`CC(C)C[C@H](NC(=O)[C@@H](NC(=O)N[C@@H](Cc1ccccc1)C(=O)O)C1CCNC(=N)N1)C(=O)N[C@H](C=O)Cc1ccccc1` (stereo partly drawn): the inhibition entry in assay [4] and in assay [5] was “inactive” throughout. In assay [3], this compound showed an inhibition of 95%.
`O=C(CN1C(=O)C(=O)c2ccccc21)c1ccc(Cl)cc1`: the inhibition in assay [1] came out at 87%; in assay [2], 56%; in assay [3], 89%.
Taken in the same sequence, the figures for `NC(=O)CN1C(=O)C(=O)c2ccccc21` were 29%, 3% and 5%.
The like results for `N#Cc1cccc(NC(=O)N2CCN(C(=O)CN3C(=O)C(=O)c4cc(OC(F)(F)F)ccc43)CC2)c1` were, in that order, 57%, 26% and 77%.
Take `O=C(CN1C(=O)C(=O)c2ccccc21)c1ccc(F)cc1`: the values for the inhibition in assay [1], in assay [2] and in assay [3] were 89%, 90% and 83%, respectively.
For the compound `CC(C)(C)C(=O)CN1C(=O)C(=O)c2ccccc21`, the inhibition in assay [1] came to 55%; in assay [2], 51%; in assay [3], 85%.
The like results for `O=C1C(=O)N(CC(=O)N2CCN(C(=O)Nc3cccc4ccccc34)CC2)c2ccc(OC(F)(F)F)cc21` were, in that order, 77%, 79% and 79%.
